In data set [1] the target is T1, Salicyl-AMP ligase / salicyl-S-ArCP synthetase (Mycobacterium tuberculosis, UniProt P71716).
T1 sequence (P71716 whole entry): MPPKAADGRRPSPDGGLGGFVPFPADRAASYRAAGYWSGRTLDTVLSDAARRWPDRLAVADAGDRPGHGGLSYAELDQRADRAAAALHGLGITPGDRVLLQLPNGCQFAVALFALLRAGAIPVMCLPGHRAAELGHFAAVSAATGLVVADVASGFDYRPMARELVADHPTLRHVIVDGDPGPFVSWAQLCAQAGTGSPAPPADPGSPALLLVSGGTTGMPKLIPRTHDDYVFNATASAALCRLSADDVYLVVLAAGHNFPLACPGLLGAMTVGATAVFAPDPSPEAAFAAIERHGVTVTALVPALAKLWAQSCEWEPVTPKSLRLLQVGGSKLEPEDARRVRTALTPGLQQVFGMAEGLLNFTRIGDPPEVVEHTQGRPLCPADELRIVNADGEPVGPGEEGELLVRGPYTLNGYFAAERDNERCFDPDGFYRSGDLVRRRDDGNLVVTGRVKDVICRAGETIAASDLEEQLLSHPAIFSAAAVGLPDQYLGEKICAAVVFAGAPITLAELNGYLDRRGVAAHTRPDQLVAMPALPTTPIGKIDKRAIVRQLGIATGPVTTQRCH
The data set is described as follows: Inhibition of Mycobacterium tuberculosis recombinant MbtA expressed in Escherichia coli by ATP-PPi exchange assay. The settings on record: read-out: Ki(app).

The subject of data set [2] is Mycobacterium tuberculosis. As to the kind of experiment: Antitubercular activity against Mycobacterium tuberculosis H37Rv in iron-deficient GAST medium after 10 to 14 days by broth dilution method. The data set is classed as functional. Put shortly: (§1)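 MIC99 by broth microdilution in quadruplicate in GAST, either iron-deficient or supplemented with 200 µM FeCl3. Compounds were added from DMSO stocks, with DMSO-treated controls. Inoculum was 10⁴-10⁵ cells/assay, incubation 37 °C for 10-14 days, and growth read as OD620. MIC99 is the lowest concentration completely inhibiting observable growth.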

The test system of data set [3] is Mycobacterium tuberculosis. As to the kind of experiment: Antitubercular activity against Mycobacterium tuberculosis H37Rv in iron-replete GAST medium after 10 to 14 days by broth dilution method. The data set is classed as functional. Put shortly: as §1
(Broth dilution looks for growth in wells or tubes with falling amounts of substance.)

The test system of data set [4] is Mycobacterium tuberculosis. The data set is described as follows: Ratio of MIC99 for Mycobacterium tuberculosis H37Rv in iron-replete GAST medium to MIC99 for Mycobacterium tuberculosis H37Rv in iron-deficient GAST medium. The data set is classed as functional.
A further data set has as its system Vero. As to the kind of experiment: Cytotoxicity against african green money Vero cells after 48 hrs by MTT assay. The data set is classed as cell-based. The settings on record: Chlorocebus sabaeus.
A further data set is filed under the species Oryctolagus cuniculus. The data set is described as follows: Inhibition of protein synthesis in T7 coupled rabbit reticulocyte system by luciferase based translation assay. It counts as functional.
Data set [5] can be described thus: Therapeutic index, ratio of IC50 for african green money Vero cells to MIC99 for Mycobacterium tuberculosis H37Rv. It counts as cell-based. The settings on record: monkey.

The structures appear in SMILES notation. ≈ marks a conversion by molar mass, not a printed value. Calls of active or inactive are those of the source. The calls are words filed in the database; no cut-off is given here.

Consider `CCN(CC)CC.Nc1ncnc2c1ccn2[C@@H]1O[C@H](COS(=O)(=O)NC(=O)c2ccccc2O)[C@@H](O)[C@H]1O`, for which, in data set [1], the Ki was determined as 0.0243 µM. Further, the MIC99 (commonly the lowest concentration that inhibits either 99% of growth or 99% of the strains tested, depending on the study) worked out at 6.25 µM in data set [2] and 50 µM in data set [3]. The Ratio in data set [4] is 8. Further, in the data set on Vero, the IC50 (as a rule, the concentration that gives 50% inhibition) was greater than 100 µM.
Taken in the same sequence, the figures for `CCCNc1ncnc2c1ncn2[C@@H]1O[C@H](COS(=O)(=O)NC(=O)c2ccccc2O)[C@@H](O)[C@H]1O.CCN(CC)CC` were 0.0035 µM, 0.39 µM, 1.56 µM, 4 and greater than 100 µM.
With `Nc1nc(-c2ccc(-c3ccccc3)cc2)nc2c1ncn2[C@@H]1O[C@H](COS(=O)(=O)NC(=O)c2ccccc2O)[C@@H](O)[C@H]1O`, the Ki in data set [1] came to 0.00099 µM. The MIC99 in data set [2] was 25 µM (≈ 15.5 µg/mL); in data set [3] it was greater than 50 µM. For the same molecule, the half-inhibitory concentration (IC50) with Vero is greater than 100 µM.
For the molecule `Nc1nc(-c2ccccc2-c2ccccc2)nc2c1ncn2[C@@H]1O[C@H](COS(=O)(=O)NC(=O)c2ccccc2O)[C@@H](O)[C@H]1O`, in data set [1], the Ki is 0.047 µM. Further, the MIC99 in data set [2] and in data set [3] was greater than 50 µM in each case. In addition, the half-maximal inhibitory concentration (IC50) in the data set with Vero is greater than 100 µM.
Take `CCN(CC)CC.O=C(NS(=O)(=O)OC[C@H]1O[C@@H](n2cnc3c(NC4CC4)ncnc32)[C@H](O)[C@@H]1O)c1ccccc1O`: the Ki in data set [1] is 0.00185 µM. Further, the MIC99 in data set [2] stood at 0.098 µM; in data set [3], 6.25 µM. The Ratio in data set [4] is reported as 64. The IC50 with Vero is greater than 100 µM.
Taken in the same sequence, the figures for `CCNc1ncnc2c1ncn2[C@@H]1O[C@H](COS(=O)(=O)[N-]C(=O)c2ccccc2O)[C@@H](O)[C@H]1O.[Na+]` were 0.0044 µM, 0.39 µM, 1.56 µM, 4 and greater than 100 µM.
For `Nc1ncnc2c1ncn2[C@@H]1O[C@H](COS(N)(=O)=O)[C@@H](O)[C@H]1O`, in the data set filed under Oryctolagus cuniculus, the result was Active.
For `CCN(CC)CC.Nc1nc(Nc2ccccc2)nc2c1ncn2[C@@H]1O[C@H](COS(=O)(=O)NC(=O)c2ccccc2O)[C@@H](O)[C@H]1O`, in data set [1], the Ki was 0.00094 µM. For the same molecule, the values for the MIC99 in data set [2] and in data set [3] were 0.049 µM and 0.39 µM, respectively. Further, the Ratio in data set [4] was 8. For the same molecule, the IC50 with Vero was greater than 100 µM. Besides, the selectivity ratio in data set [5] was greater than 2000.
In the case of `O=C(NS(=O)(=O)OC[C@H]1O[C@@H](n2cnc3c(NC4CCC4)ncnc32)[C@H](O)[C@@H]1O)c1ccccc1O`, in data set [1], the Ki was 0.124 µM. Further, the MIC99 in data set [2] and in data set [3] was greater than 100 µM each time. This molecule came in with a half-maximal inhibitory concentration (IC50) with Vero greater than 100 µM.
With `Nc1ncnc2c1nc(Br)n2[C@@H]1O[C@H](COS(=O)(=O)NC(=O)c2ccccc2O)[C@@H](O)[C@H]1O`, the Ki in data set [1] was found to be 2.05 µM. Moreover, the MIC99 in data set [2] and in data set [3] was greater than 50 µM throughout. Also, the IC50 in the data set with Vero is greater than 100 µM.
For the molecule `CNc1ncnc2c1ncn2[C@@H]1O[C@H](COS(=O)(=O)[N-]C(=O)c2ccccc2O)[C@@H](O)[C@H]1O.[Na+]`, the Ki in data set [1] stood at 0.0016 µM. Besides, the MIC99 in data set [2] was found to be 0.39 µM; in data set [3], 1.56 µM. Besides, in data set [4], the Ratio was 4. Moreover, the IC50 with Vero is greater than 100 µM.
Consider `O=C(NS(=O)(=O)OC[C@H]1O[C@@H](n2cnc3c(NCc4ccccc4)ncnc32)[C@H](O)[C@@H]1O)c1ccccc1O`, for which the Ki in data set [1] worked out at 8.26 µM. For the same molecule, the MIC99 in data set [2] and in data set [3] was greater than 100 µM each time. In the data set on Vero, the IC50 was greater than 100 µM.
As for `CC(C)CNc1ncnc2c1ncn2[C@@H]1O[C@H](COS(=O)(=O)NC(=O)c2ccccc2O)[C@@H](O)[C@H]1O`, the Ki in data set [1] is 1.14 µM. Moreover, the MIC99 in data set [2] and in data set [3] was greater than 100 µM in each case. Moreover, the IC50 in the data set with Vero was greater than 100 µM.
Consider `CCN(CC)CC.Nc1cccc2c1ccn2C1CC(COS(=O)(=O)NC(=O)c2ccccc2O)[C@@H](O)[C@H]1O` (single isomer, unassigned), for which the Ki in data set [1] was determined as 0.0201 µM. Further, the MIC99 is 6.25 µM in data set [2] and 50 µM in data set [3]. Moreover, in data set [4], the Ratio amounted to 8. In the data set on Vero, the IC50 is greater than 100 µM.
Turning to `[N-]=[N+]=Nc1nc2c(N)ncnc2n1[C@@H]1O[C@H](COS(=O)(=O)NC(=O)c2ccccc2O)[C@@H](O)[C@H]1O`, in data set [1], the Ki stood at 42.5 µM. The MIC99 in data set [2] and in data set [3] was greater than 50 µM throughout. In the data set on Vero, this molecule showed an IC50 greater than 100 µM.
Regarding `Nc1nc(-c2cccc(-c3ccccc3)c2)nc2c1ncn2[C@@H]1O[C@H](COS(=O)(=O)NC(=O)c2ccccc2O)[C@@H](O)[C@H]1O`, in data set [1], the Ki is 0.0014 µM. Moreover, the results for the MIC99 in data set [2] and in data set [3] were 25 µM (≈ 15.5 µg/mL) and greater than 50 µM, respectively. Besides, the IC50 in the data set on Vero is greater than 100 µM.
Taken in the same sequence, the figures for `O=C(NS(=O)(=O)OC[C@H]1O[C@@H](n2cnc3c(=O)[nH]cnc32)[C@H](O)[C@@H]1O)c1ccccc1O` were 0.8 µM, greater than 100 µM, greater than 100 µM and greater than 100 µM.
In the case of `CN(C)c1ncnc2c1ncn2[C@@H]1O[C@H](COS(=O)(=O)NC(=O)c2ccccc2O)[C@@H](O)[C@H]1O`, the Ki in data set [1] stood at 0.38 µM. The molecule further displayed an MIC99 in data set [2] of 50 µM (≈ 24.7 µg/mL). This molecule displayed a half-inhibitory concentration (IC50) in the data set with Vero greater than 100 µM.
For `CCN(CC)CC.Nc1nc(I)nc2c1ncn2[C@@H]1O[C@H](COS(=O)(=O)NC(=O)c2ccccc2O)[C@@H](O)[C@H]1O`, the Ki in data set [1] stood at 0.00303 µM. Moreover, the MIC99 worked out at 0.19 µM in data set [2] and 3.12 µM in data set [3]. Further, the Ratio in data set [4] was determined as 16. Also, the IC50 in the data set on Vero is greater than 100 µM.
Taken in the same sequence, the figures for `CC(C)Nc1ncnc2c1ncn2[C@@H]1O[C@H](COS(=O)(=O)[N-]C(=O)c2ccccc2O)[C@@H](O)[C@H]1O.[Na+]` were 0.007 µM, 25 µM, greater than 100 µM, greater than 4 and greater than 100 µM.
With `O=C(NS(=O)(=O)OC[C@H]1O[C@@H](n2cnc3c(NC4CCCC4)ncnc32)[C@H](O)[C@@H]1O)c1ccccc1O`, in data set [1], the Ki is 9.41 µM. The MIC99 in data set [2] and in data set [3] was greater than 100 µM each time. In the data set on Vero, this molecule registered an IC50 greater than 100 µM.
Regarding `Nc1nc(-c2ccccc2)nc2c1ncn2[C@@H]1O[C@H](COS(=O)(=O)NC(=O)c2ccccc2O)[C@@H](O)[C@H]1O`, the results for the MIC99 in data set [2] and in data set [3] were 0.049 µM (≈ 0.0266 µg/mL) and 0.39 µM (≈ 0.212 µg/mL), respectively. In the data set with Vero, this molecule registered a 50% inhibitory concentration (IC50) greater than 100 µM.
Turning to `Nc1ncnc2c1nc(N)n2[C@@H]1O[C@H](COS(=O)(=O)NC(=O)c2ccccc2O)[C@@H](O)[C@H]1O`, the Ki in data set [1] amounted to 183 µM. For the same molecule, the MIC99 in data set [2] and in data set [3] was greater than 50 µM in each case. In the data set with Vero, this molecule gave an IC50 greater than 100 µM.
As for `CCN(CC)CC.Nc1nc(C#Cc2ccccc2)nc2c1ncn2[C@@H]1O[C@H](COS(=O)(=O)NC(=O)c2ccccc2O)[C@@H](O)[C@H]1O`, the Ki in data set [1] was determined as 0.0004 µM. The MIC99 turned out to be 0.049 µM in data set [2] and 0.39 µM in data set [3]. Besides, the Ratio in data set [4] is 8. In the data set with Vero, this molecule displayed an IC50 greater than 100 µM. Besides, the selectivity ratio in data set [5] was greater than 2000.

(Values after ChEMBL document CHEMBL1157357, “Inhibition of siderophore biosynthesis in Mycobacterium tuberculosis with nucleoside bisubstrate analogues: structure-activity relationships of the nucleobase domain of 5'-O-[N-(salicyl)sulfamoyl]adenosine” (J Med Chem, 2008).)
